This note sets out measurements from ChEMBL document CHEMBL3627702, “Navigating CYP1A Induction and Arylhydrocarbon Receptor Agonism in Drug Discovery. A Case History with S1P1 Agonists” (J Med Chem, 2015).

Series [1] in a line: Lipophilicity, log D of the compound at pH 7.4. In kind it is physicochemical. The following applies: buffer.
In series [2] the test system is CYP1A1. The experiment in a line: Induction of CYP1A1 mRNA expression in Sprague-Dawley rat hepatic microsomes at 30 mg/kg, po QD for 4 days relative to control. The following applies: read-out: FC. In kind it is ADME, organism-based, Liver. In short, it runs like this: (§1)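 Male CD rats (226–325 g, n = 3) were dosed by oral gavage once daily for 4 days as a 1% w/v aqueous methylcellulose suspension (3–6 mg/mL, 5 mL/kg). At the end of the study, a left lateral liver lobe section was placed in RNALater and homogenised in TRIzol. RNA was purified, DNase-treated and converted to cDNA, and Cyp1a1 was read on low-density TaqMan arrays.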

The nature of series [3]: Dissociation constant, pKa of the compound. In kind it is physicochemical.
Series [4] deals with CYP1A2. The series is described as follows: Induction of CYP1A2 mRNA expression in Sprague-Dawley rat hepatic microsomes at 30 mg/kg, po QD for 4 days relative to control. In kind it is ADME, organism-based, Liver. Particulars: read-out: FC.
A short description of series [5]: Cmax in Sprague-Dawley rat at 30 mg/kg, po QD measured on day 1. In kind it is ADME, organism-based. On the set-up: dose 30 mg/kg, route oral. The following applies: in vivo. The gist of the method:
(§2)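 Male CD rats (226−325 g), n = 3, given the compound once daily by oral gavage for 4 days. Vehicle was 1% (w/v) methylcellulose aq suspension at 3−6 mg/mL, dosed at 5 mL/kg (target 15−30 mg/kg). Tail vein blood was taken on days 1 and 4 up to 24 h postdose. Blood was diluted 1:1 with water, extracted by acetonitrile protein precipitation and analysed by LC−MS/MS against calibration standards in diluted blood.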

Series [6] is described as follows: Cmax in Sprague-Dawley rat at 30 mg/kg, po QD measured on day 4. In kind it is ADME, organism-based. On the set-up: dose 30 mg/kg, route oral. Particulars: in vivo. The gist of the method: as §2
Series [7] in a line: AUC in Sprague-Dawley rat at 30 mg/kg, po QD measured on day 1. In kind it is ADME, organism-based. The following applies: in vivo. The gist of the method:
as §2

Series [8] in a line: AUC in Sprague-Dawley rat at 30 mg/kg, po QD measured on day 4. In kind it is ADME, organism-based. Particulars: in vivo. In short, it runs like this: as §2
The test system of series [9] is Rattus norvegicus. The experiment in a line: Dose normalized AUC in Sprague-Dawley rat at 30 mg/kg, po QD measured on day 1. The following applies: in vivo. In kind it is ADME, organism-based. In short, it runs like this:
as §2

Series [10] concerns Rattus norvegicus. The experiment in a line: Dose normalized AUC in Sprague-Dawley rat at 30 mg/kg, po QD measured on day 4. In kind it is ADME, organism-based. Particulars: in vivo. In short, it runs like this:
as §2

The target in series [11] is T1, CYP1A2 (Homo sapiens, UniProt P05177).
T1 sequence (P05177 whole entry): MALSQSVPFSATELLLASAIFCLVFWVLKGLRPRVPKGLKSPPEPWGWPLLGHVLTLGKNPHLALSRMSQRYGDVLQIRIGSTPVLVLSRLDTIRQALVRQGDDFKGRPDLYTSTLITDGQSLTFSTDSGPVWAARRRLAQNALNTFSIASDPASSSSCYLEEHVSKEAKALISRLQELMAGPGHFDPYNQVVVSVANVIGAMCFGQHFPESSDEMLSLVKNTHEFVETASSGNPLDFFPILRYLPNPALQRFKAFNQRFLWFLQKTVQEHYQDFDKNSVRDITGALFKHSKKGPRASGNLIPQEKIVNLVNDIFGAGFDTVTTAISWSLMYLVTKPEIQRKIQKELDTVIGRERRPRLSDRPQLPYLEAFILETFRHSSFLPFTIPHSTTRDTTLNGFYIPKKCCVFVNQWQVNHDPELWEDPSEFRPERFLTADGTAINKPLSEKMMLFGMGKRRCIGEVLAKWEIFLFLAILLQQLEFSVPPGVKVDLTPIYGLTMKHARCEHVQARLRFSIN
The experiment in a line: Induction of CYP1A2-mediated 7-ethoxyresorufin O-deethylase activity in human hepatocytes at 5 uM after 10 mins by fluorescence assay relative to control. In kind it is ADME, cell-based, Hepatocyte. Particulars: probe 7-ethoxyresorufin, read-out: FC. In short, it runs like this: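 Human hepatocytes were treated for 48 h (re-dosed at 24 h), washed, then incubated with 0.5 μM ethoxyresorufin in serum-free medium for 10 min at 37 °C. Resorufin fluorescence read at Ex 530/Em 590 nm. Rate in fluorescence units/min expressed as fold over solvent control.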

Series [12] concerns CYP1A2. The series is described as follows: Induction of CYP1A2 mRNA expression in human hepatocytes at 10 uM relative to control. In kind it is ADME, cell-based, Hepatocyte. Particulars: read-out: FC.
The test system of series [13] is CYP1A2. The experiment in a line: Induction of CYP1A2 mRNA expression in rat hepatic microsomes at 30 mg/kg, po QD for 7 days relative to control. In kind it is ADME, organism-based, Liver. Particulars: read-out: FC. In short, it runs like this: (§3)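 Male rats dosed orally once daily for 7 days. Hepatic mRNA measured by Taqman and expressed as fold induction versus control animals.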

For series [14], the system named is CYP1A1. The series is described as follows: Induction of CYP1A1 mRNA expression in rat hepatic microsomes at 30 mg/kg, po QD for 7 days relative to control. In kind it is ADME, organism-based, Liver. Particulars: read-out: FC. In short, it runs like this:
as §3

Series [15] concerns CYP1A2. The experiment in a line: Induction of CYP1A2 mRNA expression in rat hepatocytes at 10 uM by Taqman analysis relative to control. In kind it is ADME, cell-based, Hepatocyte. The following applies: read-out: FC. Background: In qPCR the cycle at which signal appears reflects the starting amount.
The subject of series [16] is CYP1A1. The series is described as follows: Induction of CYP1A1 mRNA expression in rat hepatocytes at 10 uM by Taqman analysis relative to control. In kind it is ADME, cell-based, Hepatocyte. Particulars: read-out: FC.
The test system of series [17] is CYP1A1. The experiment in a line: Induction of CYP1A1 mRNA expression in Sprague-Dawley rat hepatic microsomes at 19 mg/kg, po QD for 4 days relative to control. In kind it is ADME, organism-based, Liver. Particulars: read-out: FC. In short, it runs like this: as §1
Series [18] deals with CYP1A2. The experiment in a line: Induction of CYP1A2 mRNA expression in Sprague-Dawley rat hepatic microsomes at 19 mg/kg, po QD for 4 days relative to control. In kind it is ADME, organism-based, Liver. Particulars: read-out: FC.
Series [19] in a line: Cmax in Sprague-Dawley rat at 19 mg/kg, po QD measured on day 1. Also on record: dose 19 mg/kg, route oral. In kind it is ADME, organism-based. Particulars: in vivo. In short, it runs like this: as §2
Series [20] in a line: Cmax in Sprague-Dawley rat at 19 mg/kg, po QD measured on day 4. In kind it is ADME, organism-based. Also on record: dose 19 mg/kg, route oral. The following applies: in vivo. The gist of the method: as §2
Series [21] can be described thus: AUC in Sprague-Dawley rat at 19 mg/kg, po QD measured on day 1. In kind it is ADME, organism-based. Particulars: in vivo. In short, it runs like this: as §2
Series [22] is described as follows: AUC in Sprague-Dawley rat at 19 mg/kg, po QD measured on day 4. In kind it is ADME, organism-based. Particulars: in vivo. The gist of the method:
as §2

Series [23] relates to Rattus norvegicus. The series is described as follows: Dose normalized AUC in Sprague-Dawley rat at 19 mg/kg, po QD measured on day 1. In kind it is ADME, organism-based. The following applies: in vivo. The gist of the method: as §2
Series [24] relates to Rattus norvegicus. The series is described as follows: Dose normalized AUC in Sprague-Dawley rat at 19 mg/kg, po QD measured on day 4. In kind it is ADME, organism-based. Particulars: in vivo. The gist of the method: as §2
A short description of series [25]: Oral bioavailability in CD rat at 3 mg/kg. In kind it is ADME, organism-based. The following applies: in vivo. The gist of the method: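 Male CD rats cannulated in the femoral and jugular veins, n = 3, crossover design. Day 1: 1 h iv infusion at 1 mg/kg (0.2 mg/mL in ≤5% DMSO/≥95% 10% Kleptose in saline, 5 mL/kg/h). Day 2: oral gavage at 3 mg/kg (0.6 mg/mL in 1% methylcellulose, 5 mL/kg). Blood assayed by LC–MS/MS after acetonitrile precipitation.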

Broadly, the logD is lipophilicity at a set pH, counting ionised and neutral species. A lower logD goes with a more hydrophilic compound. A word on the pKa: it is the pH at which an ionisable group is half protonated. By Cmax is commonly meant the peak of the concentration-time curve. As a reminder, the AUC is the area under the concentration-time curve, a measure of exposure. Lower therefore signals low exposure. The compound `Cc1c(-c2noc(-c3ccc(OC(C)C)c(C#N)c3)n2)ccc2c1CCN(C[C@H](O)CO)C2` registered a logD in [1] of 2.7. For the same compound, the fold induction at 96 h is 64 with CYP1A1 [2] and 10 with CYP1A2 [4]. This compound returned a pKa in series [3] of 7.7. Besides, the Cmax in series [5] amounted to 770 ng/mL; in series [6], 500 ng/mL. Also, the exposure (AUC) in series [7] came to 4440 ng·h/mL; in series [8], 3600 ng·h/mL. Moreover, the AUC/dose with Rattus norvegicus [9] and in the series on Rattus norvegicus [10] was 9 kg·min/L in each case.

As for `Cc1c(-c2noc(-c3ccc(OC(C)C)c(C#N)c3)n2)ccc2c1CCN(CCC(=O)O)C2`, the fold induction at 10 min, 5 µM on CYP1A2 [11] stood at 1.1. Further, the values for the fold induction at 10 µM in the series on CYP1A2 [12], in the series on CYP1A2 [15] and in the series on CYP1A1 [16] were 0.2, less than 1 and less than 1, respectively. In addition, the values for the fold induction at 168 h with CYP1A2 [13] and in the series with CYP1A1 [14] were 1 and 3, respectively.

`Cc1c(-c2noc(-c3ccc(OC(C)C)c(C#N)c3)n2)ccc2c1CCN(C(CO)CO)C2`: the logD in series [1] was 2.76. The fold induction at 96 h is 1.4 in the series with CYP1A1 [2] and 1.5 in the series with CYP1A2 [4]. In addition, the Cmax in series [5] amounted to 440 ng/mL; in series [6], 790 ng/mL. The figures for the AUC in series [7] and in series [8] were 4420 ng·h/mL and 7640 ng·h/mL, respectively. In addition, the figures for the AUC/dose in the series with Rattus norvegicus [9] and in the series on Rattus norvegicus [10] were 9 kg·min/L and 16 kg·min/L, respectively.

`Cc1c(-c2nnc(-c3ccc(OC(C)C)c(C#N)c3)s2)ccc2c1CCN(C(CO)CO)C2`: the logD in series [1] stood at 2.33. The pKa in series [3] amounted to 7.2. The fold induction at 96 h in the series with CYP1A1 [17] amounted to 1.7; in the series on CYP1A2 [18], 1. In addition, the Cmax in [19] turned out to be 1750 ng/mL; in series [20] it was 2320 ng/mL. Moreover, the figures for the AUC in [21] and in series [22] were 19100 ng·h/mL and 27800 ng·h/mL, respectively. Also, the results for the AUC/dose with Rattus norvegicus [23] and in the series with Rattus norvegicus [24] were 61 kg·min/L and 89 kg·min/L, respectively.

As a reminder, the bioavailability is dose-corrected exposure relative to a reference, in per cent. Lower therefore signals poor availability. For `CC(C)Oc1ccc(-c2nc(-c3ccc4c(c3)CCN(C(CO)CO)CC4)no2)cc1C#N`, the bioavailability in series [25] came out at 68%. In series [1], this compound registered a logD of 2.78. The fold induction at 96 h was 604 in the series on CYP1A1 [2] and 7.3 in the series with CYP1A2 [4]. Moreover, the Cmax came out at 1600 ng/mL in series [5] and 1380 ng/mL in series [6]. The AUC is 23000 ng·h/mL in [7] and 23100 ng·h/mL in [8]. In addition, the AUC/dose amounted to 48 kg·min/L in the series on Rattus norvegicus [9] and 59 kg·min/L in the series on Rattus norvegicus [10].
